Assay results reported in ChEMBL document CHEMBL3352236, “Discovery and molecular modeling of novel 1-indolyl acetate--5-nitroimidazole targeting tubulin polymerization as antiproliferative agents” (Eur J Med Chem, 2014).

Key:
U-251 = test: Antiproliferative activity against human U251 cells after 24 to 48 hrs by CKK8 assay; type: functional, cell-based
Method in brief: (§1)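 CCK-8 assay. 1–5 × 10³ cells per well grown at 37 °C for 12 h, then exposed to rising compound concentrations in 10% FBS for 24 or 48 h. CCK-8 dye added and incubated 1–2 h at 37 °C, […]. Percent inhibition or IC50 taken relative to DMSO-treated control wells.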

HeLa = test: Antiproliferative activity against human HeLa cells after 24 to 48 hrs by CKK8 assay; type: functional, cell-based; method in brief: as §1
A549 = test: Antiproliferative activity against human A549 cells after 24 to 48 hrs by CKK8 assay; type: functional, cell-based; method in brief: as §1
[1] = Cytotoxicity against human macrophages assessed as reduction in cell viability after 24 hrs by MTT assay; type: cell-based, Macrophage
Method in brief: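 Human macrophages at 5*10⁵ cells per well treated with a range of compound concentrations for 24 h at 37 °C, 5% CO₂. MTT (4 mg/mL) added and left 4 h, then centrifugation at 1200 rcf for 5 min and formazan dissolved in DMSO. Absorbance read at 570 nm. Triplicate wells, assay run three times, mean CC50 (50% viability loss) ± SD reported.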

Tubulin = Tubulin (Bos taurus, UniProt Q6B856+Q862L2+Q862F3); test: Inhibition of bovine brain tubulin preincubated for 20 mins by turbidimetry

Row | Compound | IC50 (U-251) [µM] | IC50 (HeLa) [µM] | IC50 (A549) [µM] | CC50 at 24 h [1] [µM] | IC50 (Tubulin) [µM]
1 | O=C(OCCn1c([N+](=O)[O-])cnc1/C=C\c1ccc([N+](=O)[O-])cc1)c1c[nH]c2ccccc12 | 2.03 | 1.79 | 2.01 | 200 | 6.9
2 | O=C(OCCn1c([N+](=O)[O-])cnc1/C=C\c1ccccc1[N+](=O)[O-])c1c[nH]c2ccccc12 | 1.11 | 1.24 | 2.12 | 109 | 6.3
3 | O=C(OCCn1c([N+](=O)[O-])cnc1/C=C\c1ccc(Cl)cc1Cl)c1c[nH]c2ccccc12 | 0.87 | 1.05 | 2 | 287 | 2.4
4 | Cc1ccc(/C=C\c2ncc([N+](=O)[O-])n2CCOC(=O)c2c[nH]c3ccccc23)cc1 | 3.11 | 2.28 | 3.88 | 123 | 45.2
5 | O=C(OCCn1c([N+](=O)[O-])cnc1/C=C/c1ccc(Cl)cc1)c1c[nH]c2ccccc12 | 3.23 | 3.77 | 4.51 | 104 | 98.8
6 | O=C(OCCn1c([N+](=O)[O-])cnc1/C=C/c1ccccc1Cl)c1c[nH]c2ccccc12 | 2.98 | 3.1 | 4.24 | 132 | 71.2
7 | O=C(OCCn1c([N+](=O)[O-])cnc1/C=C/c1cccc(Cl)c1)c1c[nH]c2ccccc12 | 4.08 | 4.21 | 5.02 | 156 | 103
8 | O=C(OCCn1c([N+](=O)[O-])cnc1/C=C\c1cccc2ccccc12)c1c[nH]c2ccccc12 | 12.8 | 10.1 | 7.02 | 158 | 186.5
9 | COc1ccc(/C=C\c2cc(OC)c(OC)c(OC)c2)cc1O [COMBRETASTATIN A4] | 0.54 | 1.44 | 2.79 | – | –
10 | Cc1ccccc1/C=C\c1ncc([N+](=O)[O-])n1CCOC(=O)c1c[nH]c2ccccc12 | 2.79 | 4.43 | 4.02 | 202 | 67.2
11 | COc1cccc(/C=C\c2ncc([N+](=O)[O-])n2CCOC(=O)c2c[nH]c3ccccc23)c1 | 2.76 | 4.01 | 4.09 | 89 | 67.7
12 | Cc1cccc(/C=C\c2ncc([N+](=O)[O-])n2CCOC(=O)c2c[nH]c3ccccc23)c1 | 3.02 | 3.77 | 4.32 | 154 | 75.3
13 | COc1ccc(/C=C\c2ncc([N+](=O)[O-])n2CCOC(=O)c2c[nH]c3ccccc23)cc1 | 3.07 | 3.88 | 3.97 | 106 | 50.3
14 | O=C(OCCn1c([N+](=O)[O-])cnc1/C=C\c1cccc(Br)c1)c1c[nH]c2ccccc12 | 3.87 | 4.81 | 6.03 | 164 | 162
15 | COc1ccccc1/C=C\c1ncc([N+](=O)[O-])n1CCOC(=O)c1c[nH]c2ccccc12 | 4.09 | 3.23 | 3.11 | 77 | 21.4
16 | O=C(OCCn1c([N+](=O)[O-])cnc1/C=C\c1ccccc1Br)c1c[nH]c2ccccc12 | 3.09 | 4.12 | 5.11 | 145 | 112.2
17 | O=C(OCCn1c([N+](=O)[O-])cnc1/C=C\c1ccc(Br)cc1)c1c[nH]c2ccccc12 | 3.89 | 4.8 | 5.55 | 98 | 123.3
18 | O=C(OCCn1c([N+](=O)[O-])cnc1/C=C\c1cccc([N+](=O)[O-])c1)c1c[nH]c2ccccc12 | 2.81 | 2.01 | 2.86 | 123 | 19.5
19 | O=C(OCCn1c([N+](=O)[O-])cnc1/C=C\c1ccccc1)c1c[nH]c2ccccc12 | 16.9 | 13.6 | 8.43 | 105 | 204.1
